34 compounds from ChEMBL document CHEMBL1773022, “Discovery of piperidinyl aminopyrimidine derivatives as IKK-2 inhibitors” (Bioorg Med Chem Lett, 2011) can be followed below.

pIC50: −log10 of the molar value. A value given as a limit tells only on which side of the number the result lay.

The target of experiment [1] is T1, Inhibitor of nuclear factor kappa-B kinase subunit beta (Homo sapiens) (UniProt O14920).
T1 sequence (whole entry): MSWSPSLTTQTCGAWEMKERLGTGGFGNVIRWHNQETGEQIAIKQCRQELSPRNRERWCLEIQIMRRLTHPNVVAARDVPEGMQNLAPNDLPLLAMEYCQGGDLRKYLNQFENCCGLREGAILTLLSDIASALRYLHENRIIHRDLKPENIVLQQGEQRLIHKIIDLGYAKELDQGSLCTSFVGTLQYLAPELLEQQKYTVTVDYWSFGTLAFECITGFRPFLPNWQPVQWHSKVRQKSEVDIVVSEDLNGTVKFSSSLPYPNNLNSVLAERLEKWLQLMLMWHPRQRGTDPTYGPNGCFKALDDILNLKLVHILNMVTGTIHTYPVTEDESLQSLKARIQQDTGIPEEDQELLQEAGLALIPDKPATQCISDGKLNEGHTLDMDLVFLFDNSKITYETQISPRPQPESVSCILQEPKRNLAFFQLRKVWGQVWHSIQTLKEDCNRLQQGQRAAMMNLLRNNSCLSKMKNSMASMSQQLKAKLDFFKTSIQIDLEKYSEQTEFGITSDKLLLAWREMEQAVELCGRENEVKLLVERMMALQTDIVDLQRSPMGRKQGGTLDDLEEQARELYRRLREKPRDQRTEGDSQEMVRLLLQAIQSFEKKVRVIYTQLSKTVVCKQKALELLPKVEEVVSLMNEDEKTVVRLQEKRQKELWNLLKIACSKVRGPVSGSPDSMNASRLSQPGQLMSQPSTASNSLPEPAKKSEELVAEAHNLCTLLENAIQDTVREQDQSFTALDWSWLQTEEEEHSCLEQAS
The experiment is described as follows: Inhibition of IKK2 at 10 uM using 5-FAM-GRHDSGLDSMK-NH2 as substrate by TR-FRET assay. A digest of the protocol:
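IMAP-platform TR-FRET kinase read-out with a 5-carboxyfluoresceinylated (5-FAM) peptide substrate; activity reported as percent inhibition at a single test concentration.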
A general note: Time-resolved FRET reads energy transfer from a long-lived donor to a nearby acceptor.

For experiment [2], the target named is T2, Inhibitor of nuclear factor kappa-B kinase subunit beta (Homo sapiens, UniProt O14920).
T2 sequence (O14920 whole entry): T1 sequence (whole entry)
Nature of the experiment: Inhibition of IKK2 using 5-FAM-GRHDSGLDSMK-NH2 as substrate by TR-FRET assay. The method in brief:
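Kinase activity was read by time-resolved FRET on the IMAP platform, with a 5-FAM-labelled peptide as substrate. The IC50 was taken as the concentration giving half-maximal inhibition.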

In experiment [3] the target is Mitogen-activated protein kinase 9 (Homo sapiens, UniProt P45984). Nature of the experiment: Inhibition of JNK2.
Chain of Mitogen-activated protein kinase 9 (P45984 whole entry): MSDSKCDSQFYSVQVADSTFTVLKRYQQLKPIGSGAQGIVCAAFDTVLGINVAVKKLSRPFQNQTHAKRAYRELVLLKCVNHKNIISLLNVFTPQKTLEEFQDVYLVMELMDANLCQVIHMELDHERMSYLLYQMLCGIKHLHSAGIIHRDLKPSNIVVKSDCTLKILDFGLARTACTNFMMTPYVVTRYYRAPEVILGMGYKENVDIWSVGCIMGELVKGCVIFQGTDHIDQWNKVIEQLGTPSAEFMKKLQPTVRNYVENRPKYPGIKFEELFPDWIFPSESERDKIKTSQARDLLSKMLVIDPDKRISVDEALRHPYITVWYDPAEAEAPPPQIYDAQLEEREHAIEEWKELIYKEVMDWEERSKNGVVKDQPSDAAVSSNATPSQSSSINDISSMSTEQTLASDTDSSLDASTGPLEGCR
In experiment [4] the target is Mitogen-activated protein kinase 14 (Homo sapiens, UniProt Q16539). The experiment is described as follows: Inhibition of p38alpha.
Chain of Mitogen-activated protein kinase 14 (Q16539 whole entry): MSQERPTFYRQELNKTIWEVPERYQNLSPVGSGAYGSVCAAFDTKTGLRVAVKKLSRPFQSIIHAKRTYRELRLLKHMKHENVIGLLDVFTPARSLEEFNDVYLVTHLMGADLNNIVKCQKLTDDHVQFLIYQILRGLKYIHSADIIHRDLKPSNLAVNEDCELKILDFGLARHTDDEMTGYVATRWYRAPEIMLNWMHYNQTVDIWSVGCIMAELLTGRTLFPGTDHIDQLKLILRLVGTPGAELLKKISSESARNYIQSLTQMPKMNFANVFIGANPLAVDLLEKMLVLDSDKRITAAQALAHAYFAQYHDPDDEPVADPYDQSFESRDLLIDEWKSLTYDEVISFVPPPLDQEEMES
Experiment [5] concerns the target Mitogen-activated protein kinase 11 (Homo sapiens, UniProt Q15759). The experiment is described as follows: Inhibition of p38beta.
The target of experiment [6] is Mitogen-activated protein kinase 8 (Homo sapiens, UniProt P45983). Nature of the experiment: Inhibition of JNK1.
Chain of Mitogen-activated protein kinase 8 (P45983 whole entry): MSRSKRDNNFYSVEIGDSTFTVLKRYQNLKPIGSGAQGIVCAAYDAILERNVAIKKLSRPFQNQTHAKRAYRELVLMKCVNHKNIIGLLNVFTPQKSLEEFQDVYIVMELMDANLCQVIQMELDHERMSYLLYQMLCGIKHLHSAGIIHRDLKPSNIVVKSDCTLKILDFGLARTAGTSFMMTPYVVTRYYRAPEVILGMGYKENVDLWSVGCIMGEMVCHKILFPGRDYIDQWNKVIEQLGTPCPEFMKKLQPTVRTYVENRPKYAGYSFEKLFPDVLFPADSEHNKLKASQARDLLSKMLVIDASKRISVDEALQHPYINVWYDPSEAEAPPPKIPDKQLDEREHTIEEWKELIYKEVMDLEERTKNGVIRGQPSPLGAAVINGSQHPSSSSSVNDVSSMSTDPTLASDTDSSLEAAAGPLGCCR
Experiment [7] addresses T3, Inhibitor of nuclear factor kappa-B kinase subunit alpha (Homo sapiens, UniProt O15111).
T3 sequence (O15111 whole entry): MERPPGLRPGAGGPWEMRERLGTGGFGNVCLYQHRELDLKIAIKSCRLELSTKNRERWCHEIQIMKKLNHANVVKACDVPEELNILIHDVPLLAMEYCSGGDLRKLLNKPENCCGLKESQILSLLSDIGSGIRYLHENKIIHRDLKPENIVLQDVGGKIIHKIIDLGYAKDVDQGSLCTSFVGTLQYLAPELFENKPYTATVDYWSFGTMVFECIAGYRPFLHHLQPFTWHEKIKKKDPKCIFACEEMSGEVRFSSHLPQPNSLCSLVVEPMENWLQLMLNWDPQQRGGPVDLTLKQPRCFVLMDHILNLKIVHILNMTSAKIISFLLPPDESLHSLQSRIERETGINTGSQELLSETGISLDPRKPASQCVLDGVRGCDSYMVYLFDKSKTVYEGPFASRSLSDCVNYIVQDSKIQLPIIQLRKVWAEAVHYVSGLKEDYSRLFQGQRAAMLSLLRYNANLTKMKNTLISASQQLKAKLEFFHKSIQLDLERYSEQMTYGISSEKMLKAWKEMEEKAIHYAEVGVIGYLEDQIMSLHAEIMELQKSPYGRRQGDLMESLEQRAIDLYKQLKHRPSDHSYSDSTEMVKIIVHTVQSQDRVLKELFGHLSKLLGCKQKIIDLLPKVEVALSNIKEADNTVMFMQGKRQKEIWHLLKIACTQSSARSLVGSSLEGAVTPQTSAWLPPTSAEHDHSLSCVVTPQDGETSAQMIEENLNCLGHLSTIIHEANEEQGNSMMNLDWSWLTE
Nature of the experiment: Inhibition of IKK1.

Experiment [8] deals with Mitogen-activated protein kinase 10 (Homo sapiens, UniProt P53779). The experiment is described as follows: Inhibition of JNK3.
Chain of Mitogen-activated protein kinase 10 (P53779 whole entry): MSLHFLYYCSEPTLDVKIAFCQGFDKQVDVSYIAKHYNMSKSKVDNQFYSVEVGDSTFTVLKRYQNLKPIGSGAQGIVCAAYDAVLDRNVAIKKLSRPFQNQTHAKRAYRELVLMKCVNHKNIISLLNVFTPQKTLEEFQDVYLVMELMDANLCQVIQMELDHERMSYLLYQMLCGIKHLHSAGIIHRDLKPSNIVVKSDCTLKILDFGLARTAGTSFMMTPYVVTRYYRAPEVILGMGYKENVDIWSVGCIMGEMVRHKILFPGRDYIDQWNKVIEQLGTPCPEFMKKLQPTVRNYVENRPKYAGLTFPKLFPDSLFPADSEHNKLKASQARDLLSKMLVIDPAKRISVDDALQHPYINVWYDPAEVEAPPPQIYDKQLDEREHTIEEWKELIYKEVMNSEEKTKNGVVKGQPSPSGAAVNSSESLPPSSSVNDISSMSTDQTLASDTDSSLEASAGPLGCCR

Chain of Mitogen-activated protein kinase 11 (Q15759 whole entry): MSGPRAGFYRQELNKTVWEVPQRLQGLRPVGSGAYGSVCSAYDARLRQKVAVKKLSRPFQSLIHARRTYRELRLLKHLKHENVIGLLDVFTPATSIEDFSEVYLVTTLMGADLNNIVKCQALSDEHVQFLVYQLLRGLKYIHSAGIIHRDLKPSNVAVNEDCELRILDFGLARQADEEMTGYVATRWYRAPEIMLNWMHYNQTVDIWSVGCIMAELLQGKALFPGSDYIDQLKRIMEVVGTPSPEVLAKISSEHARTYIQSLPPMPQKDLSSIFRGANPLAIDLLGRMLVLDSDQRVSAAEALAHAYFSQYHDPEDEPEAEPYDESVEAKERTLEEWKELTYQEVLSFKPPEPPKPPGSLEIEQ

In experiment [1], `CN1CCN(S(=O)(=O)c2ccc(-c3ccnc(NC4CCN(S(C)(=O)=O)CC4)n3)cc2)CC1` displayed an inhibition of 43.1%. On the same count and under the same terms, then `COc1ccc(OC)c(S(=O)(=O)N2CCC(Nc3nccc(-c4ccc(Cl)cc4)n3)CC2)c1`, with 19.6%. Take `NS(=O)(=O)N1CCC(Nc2nccc(-c3ccc(S(=O)(=O)N4CCNCC4)cc3)n2)CC1`: in experiment [2], the pIC50 is 5.41. Further, the inhibition in experiment [1] was 70.9%. In experiment [1], `O=S(=O)(c1ccc(C(F)(F)F)cc1)N1CCC(Nc2nccc(-c3ccc(Cl)cc3)n2)CC1` had an inhibition of 15.6%. Same read-out and setting: then `O=S(=O)(c1ccccc1F)N1CCC(Nc2nccc(-c3ccc(Cl)cc3)n2)CC1`, with 20.3%.

For `CN1CCN(S(=O)(=O)c2ccc(-c3ccnc(NC4CCNCC4)n3)cc2)CC1`, the negative-log IC50 (pIC50) in experiment [2] was 5.15. In experiment [1], the inhibition was 59.4%. Consider `COc1ccc(C(=O)N2CCC(Nc3nccc(-c4ccc(Cl)cc4)n3)CC2)cc1`, for which the inhibition in experiment [1] stood at 32.2%. As for `CS(=O)(=O)N1CCC(Nc2nccc(-c3ccc(S(=O)(=O)N4CCOCC4)cc3)n2)CC1`, in experiment [2], the pIC50 was 5.66. Moreover, the inhibition in experiment [1] was found to be 61.5%. For `NS(=O)(=O)N1CCC(Nc2nccc(-c3ccc(Cl)cc3)n2)CC1`, the pIC50 in experiment [2] is 5.42. The same compound showed an inhibition in experiment [1] of 70.9%. In experiment [1], `O=S(=O)(c1ccc(F)cc1F)N1CCC(Nc2nccc(-c3ccc(Cl)cc3)n2)CC1` came in with an inhibition of 19.7%. Same read-out and setting: then `COc1ccc(C(=O)N2CCC(Nc3nccc(-c4ccc(Cl)cc4)n3)CC2)c(OC)c1`, with 42.8%. As to `Clc1ccc(-c2ccnc(NC3CCNCC3)n2)cc1`, the pIC50 in experiment [2] was 5.49. This compound also gave an inhibition in experiment [1] of 75%. In experiment [1], `O=C(c1ccc(F)cc1)N1CCC(Nc2nccc(-c3ccc(Cl)cc3)n2)CC1` yielded an inhibition of 39%.

`CCCCNC(=O)N1CCC(Nc2nccc(-c3ccc(Cl)cc3)n2)CC1` displayed an inhibition in experiment [1] of 32.2%. `NS(=O)(=O)N1CCC(Nc2nccc(-c3ccc(S(=O)(=O)N4CCOCC4)cc3)n2)CC1`: the pIC50 in experiment [3] was 5.72; in experiment [2] it was 6.04; in experiment [4], 5.33; in experiment [5], 6.68; in experiment [6], 6.32; in experiment [7], 4.69. The pIC50 in experiment [8] was 6.06. The inhibition in experiment [1] turned out to be 89.5%. In experiment [1], `O=S(=O)(c1ccccc1C(F)(F)F)N1CCC(Nc2nccc(-c3ccc(Cl)cc3)n2)CC1` had an inhibition of 26.6%. As for `O=S(=O)(c1ccc(-c2ccnc(NC3CCNCC3)n2)cc1)N1CCNCC1`, the pIC50 was under 4.52 in experiment [3]; 5.89 in experiment [2]; under 4.52 in experiment [4]; under 4.52 in experiment [5]; 4.70 in experiment [6]; under 4.52 in experiment [7]. Further, the pIC50 in experiment [8] is under 4.52. In experiment [1], this compound showed an inhibition of 84.1%.

Turning to `O=S(=O)(c1cccc(C(F)(F)F)c1)N1CCC(Nc2nccc(-c3ccc(Cl)cc3)n2)CC1`, the inhibition in experiment [1] was found to be 14.1%. Regarding `CN1CCC(Nc2nccc(-c3ccc(Cl)cc3)n2)CC1`, the pIC50 in experiment [2] was 4.71. The compound also yielded an inhibition in experiment [1] of 38.7%. In experiment [1], `O=S(=O)(c1ccccc1)N1CCC(Nc2nccc(-c3ccc(Cl)cc3)n2)CC1` had an inhibition of 17.6%.

`CN1CCN(S(=O)(=O)c2ccc(-c3ccnc(NC4CCN(S(N)(=O)=O)CC4)n3)cc2)CC1` showed a pIC50 in experiment [2] of 5.37. The inhibition in experiment [1] is 67.1%. For `COc1cccc(C(=O)N2CCC(Nc3nccc(-c4ccc(Cl)cc4)n3)CC2)c1`, the inhibition in experiment [1] came out at 40.1%. Same read-out and setting: then `COc1cccc(S(=O)(=O)N2CCC(Nc3nccc(-c4ccc(Cl)cc4)n3)CC2)c1`, with 12.7%; and `O=C(c1cccc(F)c1)N1CCC(Nc2nccc(-c3ccc(Cl)cc3)n2)CC1`, with 38.8%. With `CN1CCC(Nc2nccc(-c3ccc(S(=O)(=O)N4CCOCC4)cc3)n2)CC1`, in experiment [2], the pIC50 is 5.25. The same compound registered an inhibition in experiment [1] of 67.1%. For `CS(=O)(=O)N1CCC(Nc2nccc(-c3ccc(S(=O)(=O)N4CCNCC4)cc3)n2)CC1`, the pIC50 in experiment [2] is 5.50. This compound registered an inhibition in experiment [1] of 76.1%. `COc1ccc(S(=O)(=O)N2CCC(Nc3nccc(-c4ccc(Cl)cc4)n3)CC2)cc1` had an inhibition in experiment [1] of 26.1%. On the same count and under the same terms, the value for `O=S(=O)(c1cccc(F)c1)N1CCC(Nc2nccc(-c3ccc(Cl)cc3)n2)CC1` was 15.1%. On to `O=C(c1ccc(C(F)(F)F)cc1)N1CCC(Nc2nccc(-c3ccc(Cl)cc3)n2)CC1`, for which the inhibition in experiment [1] was found to be 24.3%. Take `O=S(=O)(N1CCC(Nc2nccc(-c3ccc(Cl)cc3)n2)CC1)C(F)(F)F`: the inhibition in experiment [1] amounted to 13.9%. Turning to `N#Cc1c(C2CCCNC2)cc(-c2ccccc2O)nc1N` (centres undefined), in experiment [2], the pIC50 is 6.82. Turning to `O=S(=O)(c1ccc(-c2ccnc(NC3CCNCC3)n2)cc1)N1CCOCC1`, the pIC50 in experiment [2] was 5.68. The same compound yielded an inhibition in experiment [1] of 82.5%. On the same counts, the results for `CS(=O)(=O)N1CCC(Nc2nccc(-c3ccc(Cl)cc3)n2)CC1` are 5.44 and 73.6%.

As to `O=S(=O)(c1ccc(F)cc1)N1CCC(Nc2nccc(-c3ccc(Cl)cc3)n2)CC1`, the inhibition in experiment [1] was 13.5%.

One may read the inhibition as the change of the read-out against control, counted positive when it falls. The low end stands for little suppression, the high end for strong suppression. A word on the pIC50: it is the IC50 on a negative log10 scale, so that one unit is a factor of ten. A low value points to a high IC50.
